Measured values published in ChEMBL document CHEMBL1127574, “Design and synthesis of ellipticinium salts and 1,2-dihydroellipticines with high selectivities against human CNS cancers in vitro” (1994).

Tests used:
Type in all cases: functional
Conditions in all cases: Homo sapiens
[1] = system: CCRF-CEM; assay: Tested in vitro for cytotoxicity in CCRF-CEM cell lines
Method in brief: (§1)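 Compounds dissolved in DMSO, then diluted 500-fold into aqueous medium. The resulting aqueous solutions or suspensions were added to the cultured human tumour cell lines, and the cells were exposed for 48 h. Growth was read colorimetrically in one of two ways: a metabolic assay in which viable cells reduce a tetrazolium salt to a formazan dye, or a protein stain for total cellular protein.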

[2] = system: IGROV-1; assay: Tested in vitro for cytotoxicity in IGROV1 cell lines; method in brief: as §1
[3] = system: SF-268; assay: Tested in vitro for cytotoxicity in SF-268 cell lines; method in brief: as §1
[4] = system: COLO 205; assay: Tested in vitro for cytotoxicity in COLO 205 cell lines; method in brief: as §1
[5] = system: DMS-114; assay: Tested in vitro for cytotoxicity in DMS114 cell lines; method in brief: as §1
[6] = system: CAKI-1; assay: Tested in vitro for cytotoxicity in CAKI-1 cell lines; method in brief: as §1
[7] = system: A549; assay: Tested in vitro for cytotoxicity in A549/ATCC cell lines; method in brief: as §1
[8] = system: Malme-3M; assay: Tested in vitro for cytotoxicity in MALME-3M; method in brief: as §1

Structure (SMILES) | GI50 [1] [µM] | GI50 [2] [µM] | GI50 [3] [µM] | GI50 [4] [µM] | GI50 [5] [µM] | GI50 [6] [µM] | GI50 [7] [µM] | GI50 [8] [µM]
Cc1c2cc[n+](C[S+](C)[O-])cc2c(C)c2c1[nH]c1ccccc12 (stereo not drawn) | 40.6 | 29.5 | 2.46 | 31 | 6.6 | 35.8 | 71 | –
COC(=O)C[n+]1ccc2c(C)c3[nH]c4ccccc4c3c(C)c2c1 | > 100 | > 100 | 12.8 | > 100 | > 100 | – | > 100 | > 100
COCN1C=Cc2c(c(C)c3c([nH]c4ccccc43)c2C)C1 | 4.98 | 5.88 | 8.02 | 8.68 | 10.4 | 11.1 | 5.06 | 8.87
Cc1c2cc[n+](CC(=O)O)cc2c(C)c2c1[nH]c1ccccc12 | > 100 | > 100 | 97.1 | > 100 | 76.8 | – | 77.3 | 26.3
COC[n+]1ccc2c(C)c3[nH]c4ccccc4c3c(C)c2c1 | 14.6 | 9.2 | 0.679 | 4.7 | 2.28 | 19.2 | 1.79 | 0.647
COC[n+]1ccc2c(C)c3[nH]c4ccc(OC)cc4c3c(C)c2c1 | 6.86 | 27.8 | 0.818 | 2.68 | 1.32 | 20.2 | 13.7 | 1.92
Cc1ccc2[nH]c3c(C)c4c(c(C)c3c2c1)CN(C)C=C4 | 2.34 | 0.774 | 0.395 | 0.306 | 0.438 | 1.21 | 0.38 | 1.72
COc1ccc2[nH]c3c(C)c4c(c(C)c3c2c1)CN(C)C=C4C=O | 60.4 | 31.2 | 1.12 | 16.2 | 2.5 | 73.2 | 75.7 | 40
CC(=O)O[C@@H]1[C@@H](OC(C)=O)[C@@H](N2C=Cc3c(c(C)c4c([nH]c5ccccc54)c3C)C2)OC[C@@H]1OC(C)=O | 29 | 24.1 | 31 | 36.7 | 15.6 | > 100 | 64 | 30.2
CSC[n+]1ccc2c(C)c3[nH]c4ccccc4c3c(C)c2c1 | 5.02 | 18.2 | 0.726 | 2.48 | 2.67 | 19.6 | 5.23 | 1.99
Cc1c2cc[n+](CC#N)cc2c(C)c2c1[nH]c1ccccc12 | 100 | 35.6 | 13 | 34.6 | 44.7 | > 100 | 97.5 | 27.2
Cc1c2ccncc2c(C)c2c1[nH]c1ccccc12 [ELLIPTECINE] | 0.415 | 0.862 | 0.816 | 0.588 | 0.552 | 1.01 | 0.41 | 2.52
